Assay outcomes as filed in PubChem BioAssay.
An excerpt weighted towards active compounds, which were near 1.9% of everything screened.
IMP-1 inhibitor = blocks Pseudomonas aeruginosa IMP-1 metallo-beta-lactamase; purified IMP-1, nitrocefin hydrolysis, epi-absorbance fluorescence; inhibition, % at 5.6 µM; actives 0.45% (n = 290,000); AID 1556;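 active = inhibition above the mean plus 3 SD of all compounds in the same screening run, cut at about 4.5% in these data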
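system = purified recombinant IMP-1 beta-lactamase | amount = 0.2 nM IMP-1, as dispensed | medium = HEPES buffer pH 7.1 with ZnSO4 and Brij 35 | times = 25 °C, 15 min preincubation, 25 min reaction | detection = plate fluorescence quenching by hydrolysis product, ex 480/em 530 nm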
T cell modulator = T cell immune modulators affecting CD8 T cell-vesicle binding | actives 0.068% (n = 330,000) | AID 2052 | 2C CD8+ T cell-vesicle binding, flow cytometry; hits give low values | response (vesicle binding), % at 7 µM;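 active = response, share of CD8 T cells binding vesicles, and their 90th percentile fluorescence all below set limits, cut at about 80% in these data, passing the limit was not always enough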;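 also: values below 100% mean blocked vesicle binding to the CD8+ T cells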
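Incubation: binding step 1.5 h, 37 °C, antibody labelling 20 min, ice; system: murine 2C transgenic CD8+ T lymphocytes; technique: cytometric PE anti-B7-1 and Alexa647 anti-CD8 signals after 1% paraformaldehyde fixation; also added: QL9-charged Drosophila Ld/ICAM-1/B7-1 vesicles; control set: naked versus QL9-loaded vesicles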
UBC9 SUMO inh = inhibitors of human SUMOylation (UBC9) | P63279 | HTRF SUMOylation assay, SAE1/SAE2 + UBC9, in vitro | inhibition, % at 35 µM | actives 0.36% (n = 290,000) | AID 2006; in the data active = inhibition above about 50%, passing the limit was not always enough
Target sequence (P63279 whole entry, looked up): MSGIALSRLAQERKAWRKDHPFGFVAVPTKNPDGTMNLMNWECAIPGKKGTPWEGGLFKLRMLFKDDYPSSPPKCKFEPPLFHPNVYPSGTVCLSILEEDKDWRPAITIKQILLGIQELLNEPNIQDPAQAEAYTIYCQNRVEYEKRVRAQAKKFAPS
p-CIP stab down = lowers stability of the mouse p/CIP coactivator protein. F442A p/CIP-EGFP cells, EGFP fluorescence, 16 h. actives 0.01% (n = 290,000). decrease of EGFP signal, % at 10 µM. Q05BA5;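 active = EGFP signal decrease of at least 30% at 10 µM or well 3 SD below plate mean, unless failing retest; inactive = the rest, including hits failing retest or dose response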
VIM-2 inhibitor = blocks Pseudomonas aeruginosa VIM-2 metallo-beta-lactamase; purified VIM-2, nitrocefin hydrolysis, epi-absorbance fluorescence; inhibition, % at 5.6 µM; actives 0.89% (n = 290,000); AID 1527;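 active = inhibition above the mean of all tested compounds plus 3 SD, cutoff set per screening run, cut at about 7.5% in these data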;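 also: red hydrolysis product quenches plate fluorescence so inhibitors raise well fluorescence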
CTSL1 counter = counter-screen for PFM18AAP inhibitors: inhibitors of F. hepatica cathepsin L1; recombinant F. hepatica cathepsin L1, Z-Leu-Arg-MCA fluorescence; inhibition, % at 5.96 µM; actives 0.49% (n = 300,000); AID 1906;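 active = inhibition above the mean of all tested compounds plus 3 SD, set per screening campaign, cut at about 17% in these data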
A number is an active result.

`Cc1cc(OCC(=O)N2CCOCC2)cc2oc(=O)c3ccccc3c12` gave IMP-1 inhibitor inactive, T cell modulator inactive, UBC9 SUMO inh inactive, p-CIP stab down inactive, VIM-2 inhibitor 9.5 and CTSL1 counter inactive.
Screening Cn1cc(/C=C2/SC(=O)N(CC(=O)Nc3ccc4c(c3)OCO4)C2=O)c2ccccc21 returned IMP-1 inhibitor inactive, T cell modulator inactive, UBC9 SUMO inh inactive, p-CIP stab down inactive, VIM-2 inhibitor inactive and CTSL1 counter inactive.
CC(Oc1ccc2c3c(c(=O)oc2c1)CCC3)C(=O)NCc1cccnc1 (stereo not given) was read as IMP-1 inhibitor inactive, T cell modulator inactive, UBC9 SUMO inh inactive, p-CIP stab down inactive, VIM-2 inhibitor 9.6 and CTSL1 counter inactive.
Screening Cc1ccc(NC(=S)N2CCC(NC(=O)c3ccc(F)cc3)CC2)cc1C returned IMP-1 inhibitor inactive, T cell modulator inactive, UBC9 SUMO inh inactive, p-CIP stab down inactive, VIM-2 inhibitor inactive and CTSL1 counter inactive.
`COc1cc(OC)cc(C(=O)N[C@H](C(=O)NCc2ccco2)C(C)C)c1` gave IMP-1 inhibitor inactive, T cell modulator inactive, UBC9 SUMO inh inactive, p-CIP stab down inactive, VIM-2 inhibitor inactive and CTSL1 counter inactive.
For Cc1ccc2c(Cl)cc(Cl)c(OCC(=O)NCc3ccco3)c2n1 the results were IMP-1 inhibitor inactive, UBC9 SUMO inh 53.6, p-CIP stab down inactive and VIM-2 inhibitor inactive.
`Cn1c(SCC(=O)O)nc2ccccc2c1=O` gave IMP-1 inhibitor inactive, T cell modulator inactive, UBC9 SUMO inh inactive, p-CIP stab down inactive, VIM-2 inhibitor 11.4 and CTSL1 counter inactive.
`Cc1nnc(SCC2=C(C(=O)O)N3C(=O)C(NC(=O)c4cccc(F)c4F)C3SC2)s1` (stereo not given) gave IMP-1 inhibitor inactive, T cell modulator inactive, UBC9 SUMO inh inactive, p-CIP stab down inactive, VIM-2 inhibitor inactive and CTSL1 counter 29.3.
O=[N+]([O-])c1ccc(N2CCN(c3ccc(O)cc3)CC2)cn1 was read as IMP-1 inhibitor inactive, T cell modulator inactive, UBC9 SUMO inh inactive, p-CIP stab down inactive, VIM-2 inhibitor inactive and CTSL1 counter inactive.
For Cc1nc(CNC(=O)C2CCC(=O)N(CCc3ccc(Cl)cc3)C2)sc1C (stereo not given) the results were IMP-1 inhibitor inactive, T cell modulator 47, UBC9 SUMO inh inactive, p-CIP stab down inactive, VIM-2 inhibitor inactive and CTSL1 counter inactive.
`COc1ccc(-c2nnc3c4ccccc4c(C)nn23)cc1` gave IMP-1 inhibitor inactive, T cell modulator inactive, UBC9 SUMO inh inactive, p-CIP stab down inactive, VIM-2 inhibitor inactive and CTSL1 counter inactive.
CCN(CC)CCN1C(=O)/C(=C\c2ccc(Cl)c([N+](=O)[O-])c2)SC1=Nc1ccc(OC)cc1 was read as IMP-1 inhibitor inactive, T cell modulator inactive, UBC9 SUMO inh inactive, p-CIP stab down inactive, VIM-2 inhibitor 8.0 and CTSL1 counter inactive.
Screening O=C(O)CN1C(=O)c2cccc(Oc3ccc(Cl)cc3)c2C1=O returned IMP-1 inhibitor 12, T cell modulator inactive, UBC9 SUMO inh inactive, p-CIP stab down inactive, VIM-2 inhibitor inactive and CTSL1 counter inactive.
Screening Cc1ccccc1-c1nnc(-c2ccccc2)o1 returned IMP-1 inhibitor inactive, T cell modulator inactive, UBC9 SUMO inh inactive, p-CIP stab down inactive, VIM-2 inhibitor inactive and CTSL1 counter inactive.
For NS(=O)(=O)c1ccc(CNC(=O)/C=C/c2c(F)cccc2Cl)cc1 the results were IMP-1 inhibitor inactive, T cell modulator inactive, UBC9 SUMO inh inactive, p-CIP stab down inactive, VIM-2 inhibitor inactive and CTSL1 counter inactive.
Screening CCc1ccc(S(=O)(=O)/N=C2\C=C(Nc3cccc(C(=O)O)c3)C(=O)c3ccccc32)cc1 returned IMP-1 inhibitor inactive, T cell modulator inactive, UBC9 SUMO inh inconclusive, p-CIP stab down inactive, VIM-2 inhibitor inactive and CTSL1 counter 51.
For CC(NC(=O)C1CCCN1S(=O)(=O)c1cccc2nsnc12)c1ccccc1 (stereo not given) the results were IMP-1 inhibitor inactive, T cell modulator inactive, UBC9 SUMO inh inactive, p-CIP stab down inactive, VIM-2 inhibitor inactive and CTSL1 counter inactive.
Screening CC1=Nc2nc(N3CCCCCC3)c(C#N)c3c4c(nc(c23)N1)N(c1ccc2ccccc2c1)C(=O)C4 returned T cell modulator inactive and CTSL1 counter inactive.
CC1(C)CC2CC(C)(CN2C(=O)COC(=O)CNC(=O)c2ccc(Cl)c(Cl)c2)C1 (stereo not given) was read as IMP-1 inhibitor inactive, T cell modulator inactive, UBC9 SUMO inh inactive, p-CIP stab down inactive, VIM-2 inhibitor inactive and CTSL1 counter 27.
O=C1C(c2ccccc2)=[N+]([O-])c2ccccc21 was read as T cell modulator inactive and CTSL1 counter 31.
CCCn1nc(C(=O)OCC(=O)c2c(N)n(C)c(=O)n(C)c2=O)c2ccccc2c1=O was read as IMP-1 inhibitor inactive, T cell modulator inactive, UBC9 SUMO inh inactive, p-CIP stab down inactive, VIM-2 inhibitor 11 and CTSL1 counter inactive.
Screening CCOC(=O)c1c(C)[nH]c(C(=O)NCC(c2ccco2)N2CCCCC2)c1C (stereo not given) returned T cell modulator inactive.
For NS(=O)(=O)c1ccc(CCNc2nc(CN3CCOCC3)nc3sc4c(c23)CCC4)cc1 the results were IMP-1 inhibitor inactive, T cell modulator inactive, UBC9 SUMO inh inactive, p-CIP stab down inactive, VIM-2 inhibitor inactive and CTSL1 counter inactive.
`COc1cc2c(cc1NC(=O)COC(=O)[C@@H](NC(=O)c1ccccc1)C(C)C)oc1ccccc12` gave IMP-1 inhibitor inactive, T cell modulator inactive, UBC9 SUMO inh inactive, p-CIP stab down inactive, VIM-2 inhibitor inactive and CTSL1 counter inactive.
O=S(=O)(c1ccc2c(c1)OCCO2)N1CCCN(S(=O)(=O)c2c(F)cccc2F)CC1 was read as T cell modulator inactive.
`O=C(Cn1cnc2ccccc2c1=O)Nc1nc2ccccc2s1` gave IMP-1 inhibitor inactive, T cell modulator inactive, UBC9 SUMO inh inactive, p-CIP stab down inactive, VIM-2 inhibitor inactive and CTSL1 counter inactive.
Screening CC1CN(CCCCOc2ccc(Cl)c3ccccc23)CC(C)O1 (stereo not given) returned IMP-1 inhibitor 4.5, T cell modulator inactive, UBC9 SUMO inh inactive, p-CIP stab down inactive, VIM-2 inhibitor inactive and CTSL1 counter inactive.
For O=C1OC(COc2ccc(Br)cc2)CN1c1ccccc1 (stereo not given) the results were IMP-1 inhibitor inactive, T cell modulator inactive, UBC9 SUMO inh inactive, p-CIP stab down inactive, VIM-2 inhibitor inactive and CTSL1 counter inactive.
For CCOC(=O)c1ccccc1NC(=O)Cc1ccc(OC)c(S(=O)(=O)N2CCOCC2)c1 the results were T cell modulator inactive.
CCOC(=O)c1nn(-c2ccc(F)cc2)c(=O)cc1OCC(=O)Nc1ccc(F)c(F)c1 was read as T cell modulator inactive and CTSL1 counter inactive.
Screening COc1ccc2cc1Oc1ccc(cc1)CC1c3c(cc(OC)c4c3Oc3cc5c(cc3O4)CCNC5C2)CCN1C (stereo not given) returned IMP-1 inhibitor 4.6, T cell modulator inactive, UBC9 SUMO inh inactive, p-CIP stab down inactive, VIM-2 inhibitor inactive and CTSL1 counter inactive.
